sEH inh – inhibitors of human soluble epoxide hydrolase. P34913. AID 707. inhibition, % at 2 µM. 91,000 compounds, 0.34% hits. recombinant human sEH enzymatic activity assay; in the data active means inhibition above about 80%
Target sequence (P34913 whole entry, looked up): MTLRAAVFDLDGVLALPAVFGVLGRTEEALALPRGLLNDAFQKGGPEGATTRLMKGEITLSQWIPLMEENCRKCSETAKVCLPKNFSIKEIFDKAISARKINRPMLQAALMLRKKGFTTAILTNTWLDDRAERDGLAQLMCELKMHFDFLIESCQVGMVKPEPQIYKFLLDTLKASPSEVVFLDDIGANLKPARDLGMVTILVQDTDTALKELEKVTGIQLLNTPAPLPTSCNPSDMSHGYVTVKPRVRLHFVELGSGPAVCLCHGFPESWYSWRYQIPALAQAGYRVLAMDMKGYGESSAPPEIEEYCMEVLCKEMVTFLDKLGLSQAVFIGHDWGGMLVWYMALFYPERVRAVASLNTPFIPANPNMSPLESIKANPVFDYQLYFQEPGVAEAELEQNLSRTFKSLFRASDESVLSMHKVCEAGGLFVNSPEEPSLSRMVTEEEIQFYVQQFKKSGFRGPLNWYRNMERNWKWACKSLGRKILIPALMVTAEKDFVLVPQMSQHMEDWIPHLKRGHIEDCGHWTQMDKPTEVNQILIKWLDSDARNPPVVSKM
sEH act – activators of human soluble epoxide hydrolase. 91,000 compounds, 0.04% hits. AID 717. activation, % at 2 µM. purified human sEH enzymatic activity, activator screen; in the data active means activation above about 37%
Rev-RRE block – HIV Rev-RRE protein-RNA interaction inhibition; Rev peptide-RRE RNA binding, FRET; P05866; 97,000 compounds, 0.79% hits; inhibition, % at 8 µM;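 active means inhibition above the screen-wide mean plus 3 SD, cut at about 35% in these data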;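 further: 0% = median DMSO wells and 100% = median Neomycin B control wells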
Target sequence (P05866 whole entry, looked up): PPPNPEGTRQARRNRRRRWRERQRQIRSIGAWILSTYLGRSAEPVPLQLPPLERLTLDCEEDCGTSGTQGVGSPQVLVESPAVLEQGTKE
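assay system = Cy5-tagged RRE RNA duplex with fluorescein-tagged Rev peptide | incubation = 5 + 15 min at 25 °C | also added = labelled Rev peptide | measure = % inhibition of FRET ratio versus controls | benchmarks = DMSO wells as 0% and neomycin B wells as 100% inhibition | measured by = FRET fluorescence readout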
ERb SRC1 inh – ER-beta (human) coactivator binding inhibition; Q92731; TR-FRET ER-beta LBD / SRC1-Cy5 peptide binding; receptor agonist-loaded with 1 µM estradiol; inhibition, % at 25.6 µM; 86,000 compounds, 1.3% hits; AID 633;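 active means compounds whose percent inhibition of the receptor-coactivator binding signal exceeds about 50% in the single-dose screen, limit read from the data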;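 further: 0% = receptor plus peptide wells without compound and 100% = peptide-only wells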
ERa coact pot – enhances coactivator binding to human estrogen receptor alpha | TR-FRET ERalpha-LBD/SRC-Cy5 coactivator binding, 2 h; 100 = basal binding, no effect | coactivator binding (% of control), % at 25.6 µM | AID 639 | 86,000 compounds, 1.3% hits; in the data active means activity above about 200%;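 further: binding measured in presence of low estradiol as agonist stimulus; 0% = peptide alone without receptor and 100% = receptor with peptide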
ERa SRC1 inh – blocks coactivator binding to human estrogen receptor alpha. 86,000 compounds, 1.7% hits. inhibition, % at 25.6 µM. AID 629. TR-FRET ER-alpha LBD / SRC-1 peptide, estradiol-bound; in the data active means inhibition above about 50%;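 further: 0% = receptor plus peptide control and 100% = peptide only without receptor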
* = called active by the depositor; x = not tested or not shown; [ ] = another dose, or the depositor's remark. In the library only some 3.5% were active in any assay of this set; here they are far more common.

SMILES	sEH inh	sEH act	Rev-RRE block	ERb SRC1 inh	ERa coact pot	ERa SRC1 inh
CCOc1ccc2nc(NCCNC(=O)Nc3ccccc3)c(C#N)cc2c1	7.5	-7.8	29.4	-1.3	89.0	2.6
CC(C)=CCC/C(C)=C/CCC(C)NCCN1CCNCC1 (configuration not stated)	x	x	-9.1	-4.6	200.7*[fluorescence artefact?]	4.7
Cc1cc(=O)[nH]c(SCC(=O)Nc2nc3c(s2)CCCC3)n1	1.7	-3.5	-0.5	77.8*	106.6	0.8
O=C(NCc1ccc2c(c1)OCO2)c1ccc(COc2cccc(Cl)c2)o1	48.6	-48.4	-1.6	25.6	86.2	18.5
Cc1ccc2oc(-c3ccc(NC(=O)c4cccnc4)cc3)nc2c1	4.6	-3.3	-1.6	30.7	248.5*	1.6
O=[N+]([O-])c1ccc(N/N=C/c2c[nH]c3ccccc23)cc1	8.8	-4.9	58.4*[fluorescence artefact?]	x	x	x
CCOC(=O)C1=c2s/c(=C\c3cccnc3)c(=O)n2C(N)=C(C(=O)OC)C1c1cccnc1 (configuration not stated)	9.6	-11.7	-0.2	-14.6	89.3	44.9
COc1ccc(CNC(=O)c2noc3c2CCCCC3)cc1	x	x	x	-8.4	100.0	-6.8
O=C(NC1CCCCCCC1)C1CCN(c2nc3ccccc3o2)CC1	93.1*	-93.2	8.4	-16.5	96.5	-3.0
Cc1cc(C)nc(NC2=NCC(=O)N2c2cc(Cl)cc(Cl)c2)n1	-6.2	7.9	2.7	-1.7	474.1*[fluorescence artefact?]	-36.2
CCCN1CCCc2cc(CN)ccc21	-6.9	9.1	46.3*	53.5*[fluorescence artefact?]	58.7	41.1
CCOC(=O)C1=C(C)N=c2s/c(=C\c3cccn3C)c(=O)n2C1c1cccc(OC)c1OC (configuration not stated)	-1.1	2.7	88.2*[fluorescence artefact?]	-2.0	86.5	-3.8
O=C(NC(Nc1cc(C(F)(F)F)ccc1Cl)C(=O)c1ccccc1)c1ccccc1 (configuration not stated)	-4.5	2.4	1.8	x	x	x
O=C(c1ccc(Cl)cc1)c1c[nH]c(C(=O)C(Cl)(Cl)Cl)c1	2.7	0.4	9.3	-7.8	85.1	-6.0
CSc1nc(NCc2ccco2)c2sc3nc(C(C)C)c4c(c3c2n1)CC(C)(C)OC4	-3.5	3.1	15.9	x	x	x
COC(=O)c1ccc2c(c1)NC(=O)C1CCCN21 (configuration not stated)	x	x	x	21.8	35.3	80.6*[fluorescence artefact?]
CCC(=O)Nc1c(-c2ccc(OC)cc2)c(=O)c2ccccc2n1C	-1.9	3.2	11.9	1.8	105.1	2.2
COc1cccc(C(=O)NCc2ccccc2OC)c1	x	x	x	-7.8	130.2	-3.0
CC1=C(C#N)C(Nc2ccc(C)cn2)(C(F)(F)F)C(=O)N1 (configuration not stated)	-3.4	5.4	16.2	12.5	227.6*[fluorescence artefact?]	5.0
COc1cccc(-c2csc(N3CCN(C(=O)NC45CC6CC(CC(C6)C4)C5)CC3)n2)c1	81.9*	-81.0	-1.4	-5.4	150.9	-13.1
COc1ccc(Cn2c3nc4ccccc4nc3c3c(=O)n(Cc4ccco4)c(C)nc32)cc1	x	x	x	59.6*[fluorescence artefact?]	137.6	74.5*
CCOc1ccc(-c2c(C#N)c(N)nc3c2c(=O)n(C)c(=O)n3C)cc1OC	-3.2	6.1	5.1	-9.3	123.6	-8.5
O=C(c1ccco1)N1CCN(C(c2ccccc2Cl)c2nnnn2CC2CCCO2)CC1 (configuration not stated)	0.3	-0.2	4.0	0.6	101.0	-3.9
Cn1ncc(Br)c1C(=O)Nc1ccc(Cl)cn1	x	x	x	2.6	136.7	12.0
CC(C)C(=O)N(Cc1cc2ccccc2[nH]c1=O)C(C)(C)C	-0.8	0.1	0.3	19.4	103.9	-2.7
SMILES	sEH inh	sEH act	Rev-RRE block	ERb SRC1 inh	ERa coact pot	ERa SRC1 inh
CCOC(=O)Nc1ccc2c(c1)N(C(=O)OC)c1ccccc1CC2	-44.2	41.0*	2.5	x	x	x
CC(C)(C)NC(=O)NC(=O)COC(=O)COc1ccc2c(c1)CCC2	x	x	x	-4.8	94.5	-4.0
O=C(Nc1nccs1)c1nc(-c2ccccc2)n(-c2ccccc2)n1	-8.8	8.2	13.2	4.4	342.9*	-4.9
CCc1ccc(Cn2nnc(C(=O)Nc3ccc(OC)cc3OC)c2N)cc1	x	x	6.0	-3.4	122.6	10.3
C=CCSC1=N/C(=C\c2sccc2C)C(=O)S1	5.3	-5.6	16.1	x	x	x
Cc1[nH]c(=O)[nH]c(=O)c1NC(=O)c1cccs1	1.9	-0.5	4.8	-5.7	101.6	86.5*[fluorescence artefact?]
COc1ccc2nc3oc(C(=O)N4CCN(c5cccc(C(F)(F)F)c5)CC4)cc3cc2c1	-8.8	5.7	13.8	37.2	118.0	66.2*
O=c1c2ccccc2[nH]c(=S)n1C1CCCCC1	13.7	-13.9	0.5	-15.8	123.2	-17.9
O=C(NCCc1ccccc1)C1CC(c2ccccc2O)=NO1 (configuration not stated)	10.3	-10.2	5.0	3.4	117.8	-1.4
CCOC(=O)C1=C(N)n2c(s/c(=C\c3cccnc3)c2=O)=C(C#N)C1c1cccnc1 (configuration not stated)	x	x	x	17.5	65.4	51.6*[fluorescence artefact?]
Cc1cc(C)nc(NS(=O)(=O)c2ccc(NC(=O)c3ccco3)cc2)n1	4.2	-1.3	9.4	68.8*[fluorescence artefact?]	102.5	-5.3
CS(=O)(=O)Nc1cccc(C(=O)CC2(O)C(=O)Nc3ccc(Br)cc32)c1 (configuration not stated)	8.0	-7.8	-0.2	-10.2	103.6	-15.0
CCOc1cc(C2C(C#N)=C(N)SC(N)=C2C#N)ccc1OCCN1CCOCC1	0.6	-2.5	75.1*	0.8	102.2	-10.4
O=C(CCn1c(=S)[nH]c2cc3c(cc2c1=O)OCO3)N1CCc2ccccc2C1	-4.9	1.9	6.9	15.3	104.3	6.2
CN(C)S(=O)(=O)c1ccc2c(c1)c(=O)c(C(=O)NCCCN1CCCCCC1)cn2C	1.3	-1.4	-8.7	8.6	91.9	62.1*[fluorescence artefact?]
CC(=O)Nc1cccc(NC(=O)CSc2nn3c(=O)c(C)nnc3s2)c1	x	x	x	-12.8	165.7	-5.7
CCOc1ccc(C(C)=O)cc1COc1ccc(-n2cnnn2)cc1	x	x	x	22.6	52.6	55.5*[fluorescence artefact?]
COc1ccc(OC)c(C2=NOC(C(=O)Nc3cccnc3)C2)c1 (configuration not stated)	6.5	-5.3	4.4	0.6	106.5	7.4
CC(C)CNc1cc(Cl)c(S(=O)(=O)NCC(C)C)cc1C(=O)O	11.8	-10.8	-9.7	5.6	114.7	7.3
CN(C)C=Nc1c(Br)cc(Br)c2nonc12	3.1	-3.6	68.3*[fluorescence artefact?]	2.4	95.8	-1.7
Cc1ccccc1NC(=O)c1cccc2nccnc12	3.5	-2.1	0.0	1.2	92.7	1.9
NC(=O)c1sc2cc(C(F)(F)F)cnc2c1-c1cccs1	-8.0	8.1	4.2	2.7	111.2	0.4
Clc1ccc(-c2nn3c(-c4ccccc4)nnc3s2)cc1	x	x	x	37.9	130.3	39.9
CCOC(=O)c1c(NC(=S)Nc2ccccc2)sc2c1CCN(CCc1ccccc1)C2	9.5	-6.9	124.0*[fluorescence artefact?]	x	x	x
